Active and inactive are the calls of the source.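 Rule for the calls, unless noted: active = inhibition at or above 50% at 10 µM; inactive = inhibition below 50%.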
Assays:
[1] = inhibitors of TNFa-induced NFkB p65 translocation, primary screen, imaging, HUVEC, MLSMR starter and 10KST1 sets (AID 438;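 active = inhibition above 20% together with a positive visual image hit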;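 note: compound added about 3h40 before a 20 min TNFalpha stimulation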;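 for inhibition: signal is the nuclear over cytoplasmic p65 intensity ratio per well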); conditions: HUVEC TNFa-induced p65 nuclear translocation; cell count: measured here: nuclei count (cytotoxicity indicator), at 2.08 µM; inhibition: at 2 µM, stronger effect = higher value, 0% TNFa-plus-vehicle, 100% no-TNFa wells
[2] = reduction of polyQ htt aggregates in cells – imaging, exon1htt(103Q)mCFP cells, high-content imaging, primary screen (AID 483;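 active = visual image review flags a hit and inhibition of aggregation exceeds 20%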;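 note: compound exposure lasted 3 days before fixation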;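 for nuclei count: percent of the per-plate median nuclei count of sample wells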); conditions: exon1htt(103Q)mCFP cell line, aggregate imaging, at 2 µM; inhibition of aggregation: stronger effect = higher value; nuclei count: measured here: cell count, toxicity
[3] = endothelial E-selectin expression blockers – imaging, HUVEC, immunofluorescence, MLSMR starter and 10KST1 sets, primary screen (AID 487;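 active = visually confirmed hit in the image check and inhibition above 20%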;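 for inhibition: signal is fraction of cell area covered by stained E-selectin grains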;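 for nuclei count: 100% = median nuclei count of all wells on the same plate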); conditions: HUVEC TNFalpha-induced E-selectin immunofluorescence imaging, at 2 µM; inhibition: stronger effect = higher value; nuclei count: measured here: cell number, toxicity
[4] = biological target: Voltage-gated potassium channel subunit beta-2 (Rattus norvegicus) (UniProt P62483); assay: inhibitors of rat Kvbeta2 reductase activity – biochemical, NADPH fluorescence, primary screen (AID 622;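 active = fluorescence slope higher than the sample average by over 3 SD, cut at about -0.22 in these data, passing the limit was not always enough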;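 note: slope of raw intensity against log time taken from 70 to 1610 s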); conditions: recombinant KvBeta, 4-cyanobenzaldehyde reduction, at 10 µM, stronger effect = higher value
Sequence of Voltage-gated potassium channel subunit beta-2 (Rattus norvegicus) (P62483 whole entry, looked up): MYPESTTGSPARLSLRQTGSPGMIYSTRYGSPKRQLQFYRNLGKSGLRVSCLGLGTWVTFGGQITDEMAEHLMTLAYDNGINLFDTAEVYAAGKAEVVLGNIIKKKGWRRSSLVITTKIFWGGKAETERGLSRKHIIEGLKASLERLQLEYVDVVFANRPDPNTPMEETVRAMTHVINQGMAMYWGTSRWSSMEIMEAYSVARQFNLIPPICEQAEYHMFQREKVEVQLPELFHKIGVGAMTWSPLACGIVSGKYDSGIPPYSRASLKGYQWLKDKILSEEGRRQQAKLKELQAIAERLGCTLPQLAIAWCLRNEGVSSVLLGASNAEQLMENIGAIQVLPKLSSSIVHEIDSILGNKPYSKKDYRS

[5] = biological target: Voltage-gated potassium channel subunit beta-2 (Rattus norvegicus) (UniProt P62483); assay: enhancers of rat Kvbeta2 NADPH turnover – biochemical, NADPH fluorescence, primary screen (AID 623;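 active = NADPH fluorescence slope more negative than the mean of all samples by about 3 SD, 99.7% confidence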;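 note: fluorescence intensity change per second fitted from 20 to 320 s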); conditions: Recombinant KvBeta, NADPH fluorescence decrease slope, 10 min; at 10 µM; stronger effect = lower value
[6] = biological target: Muscarinic acetylcholine receptor M4 (Homo sapiens) (UniProt P08173); assay: M4-linked GIRK flux change, two-sided – cell-based, HEK293 M4/GIRK, thallium flux, BTC-AM, M4 allosteric agonist project, primary screen (AID 625;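 active = fluorescence slope after compound addition differing from the mean of all tested samples at 99.7% confidence, mostly higher but some lower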;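 note: thallium influx through GIRK channels coupled to M4 in HEK293 cells with BTC-AM dye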); conditions: at 10 µM, actives lie on both sides
Sequence of Muscarinic acetylcholine receptor M4 (Homo sapiens) (P08173 whole entry, looked up): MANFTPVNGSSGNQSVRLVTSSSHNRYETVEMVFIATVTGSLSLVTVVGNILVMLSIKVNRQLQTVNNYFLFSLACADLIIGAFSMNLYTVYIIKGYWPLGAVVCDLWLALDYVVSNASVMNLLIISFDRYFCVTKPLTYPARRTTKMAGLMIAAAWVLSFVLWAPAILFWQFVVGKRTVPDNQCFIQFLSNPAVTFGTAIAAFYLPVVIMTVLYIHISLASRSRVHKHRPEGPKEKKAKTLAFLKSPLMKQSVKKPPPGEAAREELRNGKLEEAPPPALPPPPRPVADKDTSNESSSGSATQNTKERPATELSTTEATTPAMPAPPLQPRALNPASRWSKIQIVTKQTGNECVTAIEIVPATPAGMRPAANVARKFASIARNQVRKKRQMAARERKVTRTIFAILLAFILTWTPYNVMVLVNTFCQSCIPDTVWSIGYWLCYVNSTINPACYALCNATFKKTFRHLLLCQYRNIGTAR
How it was run: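 Material: HEK293 cells with M4 receptor and GIRK channels; Times: cells overnight at 37 °C, BTC-AM loading 1 h, reads 2 min total; Technique: kinetic BTC-AM fluorescence sampled at 1 Hz, 10 s pre-addition baseline; Read-out basis: slope over 15–24 s of trace normalized to starting intensity; Controls: carbachol positive, DMSO negative.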

[7] = blockers of RIG-like receptor reporter activation – cell-based, Sendai virus stimulus, luciferase, 10K MLSCN set, TLR/RLR signaling modifier project, primary screen (AID 602276); conditions: HEK293 RL24 IRF3 luciferase reporter, at 10 µM, stronger effect = higher value;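 note: firefly luciferase from ISG56 promoter only with Renilla not read in this screen; 0% = Sendai virus plus DMSO and 100% = medium plus DMSO without virus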
[8] = TLR3 IRF3 reporter activation blockers – cell-based, poly I:C stimulus, luciferase, 10K MLSCN set, primary screen (AID 602277;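 active = inhibition of the reporter signal at or above 50%; inactive = inhibition below 50%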); conditions: HEK293-TLR3 RL24 IRF3 luciferase reporter, at 10 µM, stronger effect = higher value

| SMILES | cell count [1] | inhibition [1] | inhibition of aggregation [2] | nuclei count [2] | inhibition [3] | nuclei count [3] | fluorescence slope [4] | NADPH fluorescence slope [5] | fluorescence slope [6] | inhibition [7] | inhibition [8] |
| --- | --- | --- | --- | --- | --- | --- | --- | --- | --- | --- | --- |
| Nc1nc(-c2ccccc2)cc(C(F)(F)F)n1 | 457 | -7.5% (inactive) | 1.3% (inactive) | 98.1% | -11.2% (inactive) | 107% | -0.571 (inactive) | 1.4e-06 (inactive) | 0.00753 (inactive) | 11% (inactive) | 6.96% (inactive) |
| COCCn1c(=O)[nH]c2cc(C(=O)N3CCN(c4ccccc4OC)CC3)ccc2c1=O | 806 | -7.9% (inactive) | 5.5% (inactive) | 102% | -28.7% (inactive) | 117% | -0.44 (inactive) | 9.4e-06 (inactive) | 0.00559 (inactive) | 10.5% (inactive) | 12.4% (inactive) |
| O=C(Nc1nc(-c2ccccc2)cs1)C1CCCCN1S(=O)(=O)c1ccccc1 (centres undefined) | 509 | 6.9% (inactive) | -0.8% (inactive) | 101% | -18.7% (inactive) | 96.2% | -0.659 (inactive) | 1.4e-05 (inactive) | 0.00633 (inactive) | -0.318% (inactive) | 1.39% (inactive) |
| Cc1csc(OCc2ccc(C#N)cc2)n1 | 636 | -4.4% (inactive) | -1.8% (inactive) | 97.8% | -4.8% (inactive) | 114% | -0.6 (inactive) | -3.4e-05 (inactive) | 0.0082 (inactive) | 7.71% (inactive) | 5.79% (inactive) |
| O=C(O)COc1ccc(Oc2ccccc2)cc1 | 357 | 0.5% (inactive) | 0.7% (inactive) | 103% | -8.6% (inactive) | 112% | -0.567 (inactive) | 1.9e-05 (inactive) | 0.00744 (inactive) | 3.08% (inactive) | 9.93% (inactive) |
| COc1cc(OC)cc(C(=O)NCCN2CCOCC2)c1 | 633 | -11.2% (inactive) | -0.4% (inactive) | 94.3% | -24.5% (inactive) | 108% | -0.573 (inactive) | 1.5e-05 (inactive) | 0.00526 (inactive) | 7.36% (inactive) | 9.91% (inactive) |
| O=C(Nc1cccc(NC(=O)c2cccnc2)c1)c1cccnc1 | 515 | -3.3% (inactive) | -15.9% (inactive) | 96.4% | 2.1% (inactive) | 103% | -0.271 (inactive) | -1.6e-05 (inactive) | 0.0055 (inactive) | 15.2% (inactive) | 11% (inactive) |
| Cc1cc(Cl)c(S(=O)(=O)N2CCN(c3ccc(F)cc3)CC2)cc1OCC(N)=O | 373 | -9% (inactive) | 0.5% (inactive) | 97.1% | -37.6% (inactive) | 96.1% | -0.587 (inactive) | -9.2e-05 (inactive) | 0.0038 (inactive) | 19.6% (inactive) | 9.49% (inactive) |
| Cc1ccc(-n2nc(-c3cccs3)cc2C(=O)NCC2CCCO2)c(C)c1 (centres undefined) | 490 | -1.7% (inactive) | -12.1% (inactive) | 15.1% | -9.6% (inactive) | 110% | -0.405 (inactive) | -8.6e-05 (inactive) | 0.00713 (inactive) | 7.58% (inactive) | 20.7% (inactive) |
| CCCn1c(SCC(=O)NCCc2ccccc2)nnc1-c1ccccn1 | 501 | -7.9% (inactive) | 12.6% (inactive) | 103% | -28.9% (inactive) | 104% | -0.543 (inactive) | -4.4e-05 (inactive) | 0.00518 (inactive) | 3.67% (inactive) | 12.4% (inactive) |
| N#Cc1c(/N=C/c2ccco2)sc2c1CCC2 | 657 | 11.9% (inactive) | 0.6% (inactive) | 105% | -12.4% (inactive) | 104% | -0.507 (inactive) | -0.000202 (inactive) | 0.00356 (inactive) | -16.4% (inactive) | -42.7% (inactive) |
| COC(=O)c1ccc2ncccc2c1 | 378 | 2.6% (inactive) | 9.1% (inactive) | 106% | -10.4% (inactive) | 95.7% | -0.536 (inactive) | -8.5e-05 (inactive) | 0.00451 (inactive) | -15.2% (inactive) | -24.8% (inactive) |
| Nc1nc2sc3c(c2c(=O)s1)CCCC3 | 194 | 0.2% (inactive) | -15.1% (inactive) | 55.3% | 18.8% (inactive) | 90.7% | -0.525 (inactive) | -0.0002 (inactive) | 0.00365 (inactive) | -10.3% (inactive) | -23.7% (inactive) |
| CCOC(=O)Nc1ccc(OC)cc1S(=O)(=O)N1CCCCC1 | 714 | 3.3% (inactive) | -24% (inactive) | 87.3% | -14.6% (inactive) | 111% | -0.586 (inactive) | 2.6e-05 (inactive) | 0.00355 (inactive) | 11.7% (inactive) | 17% (inactive) |

Reference: PubChem BioAssay
